Sampled rows, rich in hits. Any-hit rate of the full collection: about 1.9%.
H9c2 TAG inh = triacylglycerol accumulation inhibition; H9c2 cells, Nile Red lipid (TAG) fluorescence; cells loaded with 200 µM oleic acid; inhibition, % at 12.5 µM; 230,000 tested, 0.66% active; AID 651582;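 active = pattern-corrected inhibition of lipid staining of at least 50% with the nuclear-stain viability signal not falling by more than 50%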;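 note: 0% = DMSO wells and 100% = triacsin C control wells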
CCR6 antag = CCR6 (human) receptor antagonism. P51684. CHO-K1 CCR6 PathHunter beta-arrestin, luminescence, CCL20-stimulated. inhibition, % at 20 µM. 340,000 tested, 0.49% active. AID 493098;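 active = compounds whose inhibition of the agonist-driven luminescence signal at 20 µM reaches about 50%, limit read from the data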;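 note: cells stimulated with CCL20 at 14 nM final; plate controls were DMSO with CCL20 for no effect and DMSO without agonist for full effect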
EBI2 block = antagonists of human EBI2 receptor; P32249; EBI2 beta-arrestin recruitment, luminescence, 7a,25-OHC stimulated; inhibition, % at 5 µM; 360,000 tested, 0.81% active; in the data active = inhibition above about 38%;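 note: enzyme fragment complementation signal reports receptor beta-arrestin coupling in cells; 0% = agonist plus DMSO wells and 100% = wells without agonist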
Target sequence (P32249 whole entry, looked up, the tested form may be a part): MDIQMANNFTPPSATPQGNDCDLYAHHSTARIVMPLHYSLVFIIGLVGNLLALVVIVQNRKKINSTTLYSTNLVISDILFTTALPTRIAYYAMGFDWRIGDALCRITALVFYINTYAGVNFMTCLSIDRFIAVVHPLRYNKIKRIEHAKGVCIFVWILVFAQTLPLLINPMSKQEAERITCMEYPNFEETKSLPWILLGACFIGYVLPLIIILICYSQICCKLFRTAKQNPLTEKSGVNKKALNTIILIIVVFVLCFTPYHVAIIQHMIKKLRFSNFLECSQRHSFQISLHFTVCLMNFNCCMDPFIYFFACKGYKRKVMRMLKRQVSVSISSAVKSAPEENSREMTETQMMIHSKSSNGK
CXCR6 inh = blocks human CXCR6 beta-arrestin recruitment | O00574 | CHO-K1 PathHunter CXCR6 beta-arrestin, luminescence | inhibition, % at 20 µM | 360,000 tested, 0.36% active; in the data active = inhibition above about 34%, passing the limit was not always enough;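 note: antagonist mode with CXCL16 agonist at 10 nM final; 0% = 10 nM CXCL16 with DMSO and 100% = unstimulated wells without agonist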
Target sequence (O00574 whole entry, looked up): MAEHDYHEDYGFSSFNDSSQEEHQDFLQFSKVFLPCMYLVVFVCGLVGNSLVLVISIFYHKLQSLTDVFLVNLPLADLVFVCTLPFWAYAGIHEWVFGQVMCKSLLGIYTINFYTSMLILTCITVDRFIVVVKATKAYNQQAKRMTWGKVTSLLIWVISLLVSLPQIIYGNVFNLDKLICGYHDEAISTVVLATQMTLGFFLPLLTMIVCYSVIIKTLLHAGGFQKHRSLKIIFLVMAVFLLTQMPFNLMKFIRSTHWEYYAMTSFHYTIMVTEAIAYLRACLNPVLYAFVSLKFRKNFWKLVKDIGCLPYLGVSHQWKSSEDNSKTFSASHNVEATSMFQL
APJ antagonist = antagonists of human APJ apelin receptor. P35414. CHO-K1 APJ beta-arrestin complementation, luminescence. inhibition, % at 20 µM. 330,000 tested, 0.32% active. AID 2521;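 active = inhibition above about 40% at 20 µM, limit read from the data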;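 note: cells challenged with 10 nM apelin-13 agonist together with compound; plate controls were apelin-13 plus DMSO wells for no effect and DMSO wells lacking apelin-13 for full effect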
APJ agonist = agonists of human APJ apelin receptor. 330,000 tested, 0.11% active. AID 2520. CHO-K1 APJ PathHunter beta-arrestin, luminescence; 0% DMSO wells, 100% apelin. P35414. activation, % at 20 µM;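 active = activation more than six SD over the plate average, tested at 20 µM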;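 note: 0% = DMSO alone and 100% = apelin-13 at 10 nM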
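assay system = CHO-K1 APJ beta-arrestin complementation cell line | input = cell density 1000 per well | dosing = compound 20 µM once, DMSO 1% | timing = compound 90 min 25 °C, reagent 1 h | measured by = luminescence from split beta-galactosidase complementation, Galacton Star/Emerald II substrate | read-out basis = APJ agonist activity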
APJ antag conf = APJ receptor antagonism confirmation; APJ beta-arrestin recruitment, luminescence, antagonist mode; inhibition, % at 20 µM; 950 tested, 66% active; AID 2766; shares compounds with APJ antagonist; in the data active = inhibition above about 50%
* marks the source's active call; other numbers are inactive results; · = no result shown.

SMILES	H9c2 TAG inh	CCR6 antag	EBI2 block	CXCR6 inh	APJ antagonist	APJ agonist	APJ antag conf
CC(=O)NCCNC(=O)C1(C)Cc2c(-c3cccc(C(F)(F)F)c3)ccnc2O1 (centres undefined)	-3.9	·	-16.0	-3.4	·	·	·
CC(=O)Nc1ccc(NC(=O)CCC(=O)OCC(=O)c2cccc([N+](=O)[O-])c2)cc1	5.5	38.5	14.5	26.9	47.2*	-9.7	86.4*
CCCSc1cc(NCCOC(C)=O)c([N+](=O)[O-])c2nonc12	-11.7	17.5	7.8	5.8	22.2	-3.7	·
CC1CCN(CCc2nc3cc(NC(=O)COc4ccc(Cl)cc4)ccc3n2C)CC1	·	32.7	-6.8	-1.3	-6.0	2.1	·
CNC(=O)COc1ccc(Cl)c2cccnc12	9.4	-5.2	-9.5	-5.4	9.4	-0.8	·
C/C(=N\NC(=O)c1cc(Br)ccc1O)c1ccccn1	-8.6	54.1*	35.9	39.5	44.1*	-13.1	32.5
Cc1cc(C)c2c(CN3CCCCCCC3)cc(=O)oc2c1	·	·	-0.8	3.4	·	·	·
CC1=C(C(=O)OC2CCCCCC2)C(c2ccc(C)o2)C2=C(CCCC2=O)N1 (centres undefined)	·	25.1	12.9	5.8	9.9	1.0	·
CC(C)Cc1nc2oc3c(Cl)ncnc3c2c2c1CCC2	·	22.7	48.3*	14.8	40.8*	-2.1	86.4*
CCCn1nc([N+](=O)[O-])c(C(C#N)c2nc3ccccc3s2)c(Cl)c1=O (centres undefined)	·	50.5*	0.6	30.8	61.9*	-10.5	66.2*
Cc1cc(NS(=O)(=O)c2ccc(NC(=O)c3cnc(Cl)c(Cl)c3)cc2)nc(C)n1	6.6	0.5	10.9	4.7	1.3	-3.2	·
O=[N+]([O-])c1ccc(S(=O)(=O)c2ccccc2)nc1	·	71.2*	-12.8	52.1*	43.0*	5.9	50.6*
COc1ccc(N2CCN(C3CCCN(C(=O)CN4CCOC4=O)C3)CC2)cc1 (centres undefined)	11.2	0.7	-1.4	-15.1	-7.8	-1.2	·
CCCCN1C(=O)/C(=C/C=C2\Oc3ccccc3N2CC)SC1=S	-237.1	30.7	22.7	32.3	·	·	·
CCCCN(C(=O)C1CC(=O)N(CCc2ccc(OC)c(OC)c2)C1)c1c(N)n(CC(C)C)c(=O)[nH]c1=O (centres undefined)	3.8	0.7	-1.9	4.1	·	·	·
O=C(O)C(c1ccccc1)N1C(=O)/C(=C\c2ccc(O)c(O)c2)SC1=S (centres undefined)	·	53.1*	10.2	41.7*	45.4*	-7.3	87.3*
CN(C(=O)c1cccc(S(=O)(=O)N2CCCC2)c1)C1CCCCC1	-11.2	19.2	20.2	-2.8	8.2	-1.5	·
Cc1ccc(CNS(=O)(=O)c2ccc(-n3cnnn3)c(C)c2)cc1	·	5.2	6.4	-0.8	17.6	-3.0	·
CN(C(=O)CSC1=Nc2ccccc2C2=NC(c3ccccc3)C(=O)N12)C1CCCCC1 (centres undefined)	-11.6	52.4*	21.5	47.2*	47.2*	-17.3	61.0*
CN1CCN(NS(=O)(=O)c2ccc(Cl)cc2)CC1	·	-15.0	-3.4	-1.4	6.2	0.9	·
CCOc1cc(/C=C2\SC(=S)N(C(C(=O)O)c3ccccc3)C2=O)ccc1O (centres undefined)	-1.3	50.1*	1.1	47.6*	49.1*	-7.8	92.1*
COc1cc2cc(C(=O)N3CCN(c4ccccc4OC)CC3)[nH]c2cc1OC	·	12.5	5.8	-2.9	-3.3	-0.8	·
Cc1ccc(C)c(S(=O)(=O)Nc2ccc(O)c(C(=O)O)c2)c1	-8.3	-3.3	-4.6	4.1	47.8*	0.5	36.1
O=C(NNc1cc(Br)c(O)c(Br)c1)c1ccccc1	-23.3	86.8*	37.6	59.0*	96.2*	-14.5	136.8*
CC(C)OCc1ccc(C(=O)N2CCN(S(=O)(=O)c3ccc(Br)s3)CC2)cc1	-11.6	0.3	34.3	-7.0	-3.0	-1.8	·
SMILES	H9c2 TAG inh	CCR6 antag	EBI2 block	CXCR6 inh	APJ antagonist	APJ agonist	APJ antag conf
C[C@H](CO)N1C[C@H](C)[C@@H](CN(C)C(=O)c2ccc3ccn(C)c3c2)OCc2cn(nn2)CCCC1=O	9.5	·	-8.2	-3.2	·	·	·
Cc1ccc(-c2c3c(nc4sc(C(N)=O)c(N)c24)CCC3)cc1	-12.3	3.7	-6.0	-0.7	8.3	-6.5	·
CCOc1cc(/C=C2/SC(=S)N(CC3CCCO3)C2=O)ccc1O (centres undefined)	-19.5	66.6*	9.1	50.9*	48.4*	-6.7	101.5*
CC(C)NC(=O)c1sc2nc(-c3cccs3)cc(-c3cccs3)c2c1N	·	28.8	·	·	42.4*	-17.4	30.8
COc1ccc(C=C2C(=O)c3ccccc3C2=O)cc1O	13.7	42.6	4.2	31.6	44.6*	-7.7	59.4*
COc1cccc([C@@H]2Oc3ccc(OC)cc3C(=O)[C@H]2O)c1	4.5	34.3	6.1	2.6	-14.5	-15.0	·
COC(=O)C1NN=C(C(=O)c2ccc(Cl)cc2)C1c1ccc(OC)cc1 (centres undefined)	·	58.5*	11.9	26.9	64.9*	-10.0	81.5*
O=[N+]([O-])c1cccc(Cl)c1NCCNc1ncc(C(F)(F)F)cc1Cl	-4.8	16.5	2.4	4.6	42.7*	-2.3	31.1
CC(NC(=O)COc1ccccc1)C(=O)OCC(=O)c1cc2ccccc2o1 (centres undefined)	-6.9	88.8*	12.6	43.7*	55.1*	-20.0	116.2*
CC1(C(=O)NCc2ccc(F)c(F)c2)Cc2c(-c3cccc(C(N)=O)c3)ccnc2O1 (centres undefined)	18.2	·	4.6	-0.5	·	·	·
CCn1c(CO)nc2c1c(=O)[nH]c(=O)n2Cc1ccccc1	·	63.5*	14.6	46.3*	52.6*	-7.5	84.5*
COc1ccc(S(=O)(=O)N2CCN(C(=O)C3CC3)CC2)cc1Br	-22.8	4.8	11.5	0.9	0.2	-1.8	·
Cc1ccc(/C=C2/NC(=O)N(Cc3ccccc3)C2=O)o1	7.3	13.0	-1.6	8.0	61.3*	-8.9	37.2
C/C(=N\NC(=O)C(c1ccccc1)c1ccccc1)c1ccc(O)cc1	·	25.3	-9.5	2.7	-19.8	-1.6	·
Cc1cccc(OCCN2C(=O)C(=O)c3cc(C)ccc32)c1	35.7	37.5	0.0	17.5	20.3	-5.7	·
Cc1ccc(Nc2ccc([N+](=O)[O-])ccc2=O)cc1	-6.7	6.0	35.0	-0.5	-8.7	9.5	·
Cc1ccc(N(CCC#N)C(=O)COC(=O)C2=COCCO2)cc1	-13.2	19.5	-2.7	3.0	3.2	-3.5	·
CCC(=O)N1CCN(c2ccccc2NC(=O)COc2ccccc2Cl)CC1	·	51.0*	27.1	43.4*	52.1*	-8.6	61.5*
O=C(Nc1ccc(F)cc1)Nc1nnc([C@@H]2C[C@H](O)[C@@H](CO)O2)s1	0.2	·	-6.1	0.3	·	·	·
Cc1ccc(OCC(=O)OCC(=O)c2cccc([N+](=O)[O-])c2)cc1C	3.9	51.3*	23.8	38.7	56.8*	-19.2	54.9*
CN1C(=O)/C(=C\c2ccccc2F)Sc2ccc(C(=O)NC3CCN(Cc4ccccc4)CC3)cc21	·	12.4	-3.8	1.3	7.1	-1.7	·

Compound activity (PubChem BioAssay)
